Experimental data gathered from unrelated publications.
Compare with care: the assays were run in different laboratories.
ache: Acetylcholinesterase (ache, Electrophorus electricus, UniProt O42275)
ADORA1: Adenosine receptor A1 (ADORA1, Homo sapiens, UniProt P30542)
CARM1: Histone-arginine methyltransferase CARM1 (CARM1, Homo sapiens, UniProt Q86X55)

Compound | target | assay | system | conditions | inhibition [%]
COc1cc2c(cc1OC)C(=O)N(CC1CCN(Cc3ccccc3)CC1)C2 | ache | enzyme activity, inhibitor |  | 1 µM | 20.4
C1=CSC(=C2SC=CS2)S1 | Ubiquitin carboxyl-terminal hydrolase 5 (USP5, Homo sapiens, UniProt P45974) | enzyme activity, inhibitor |  | 17 µM | 54
COc1cc2c(cc1OC)C(=O)N(CC1CCNCC1)C2 | ache | enzyme activity, inhibitor |  | 1 µM | 2.49
O=C1N=C(N2CCCCN2)S/C1=C\c1ccc(F)cc1O | Neuromedin-K receptor (TACR3, Homo sapiens, UniProt P29371) | ligand displacement, radioligand |  | 10 µM | < 10
CC/C(=N\NC(=O)NCc1cccc(O)c1)c1ccc(O)c(C)c1O | Ribosomal protein S6 kinase beta-2 (RPS6KB2, Homo sapiens, UniProt Q9UBS0) | enzyme activity, inhibitor |  | 0.1 µM | 22.7
COc1ccc2[nH]cc(/C=C/c3ccc(O)cc3)c2c1 | Amyloid-beta precursor protein, monomer (APP, Homo sapiens, UniProt P05067) | amyloid aggregation, inhibitor, fluorescence |  | 25 µM | 44
O=C(NC1C2CCN(CC2)C1Cc1cccnc1)c1cc2ccccc2o1 (centres unmarked) | 5-hydroxytryptamine receptor 3A (Htr3a, Mus musculus, UniProt P23979) | ligand displacement, radioligand |  | 10 µM | 59
COc1cc(NC(C)=O)c(Cl)cc1C(=O)Nc1nccs1 | ADORA1 | cell-free assay |  | 10 µM | 25.2
O[C@@H]1[C@H](O)CO[C@H]1n1cnc2c(NCc3cccc(I)c3)nc(Cl)nc21 | ADORA1 | ligand displacement, radioligand |  | 10 µM, cell membranes | < 10
CCN(c1cc(C#CCN2CCOCC2)cc(C(=O)NCc2c(C)cc(C)[nH]c2=O)c1C)[C@H]1CC[C@H](N(C)CCOC)CC1 | CARM1 | enzyme activity, inhibitor |  | 1 µM | -3
COc1cc2c(cc1OC)C(=O)N(Cc1cccc(N3CCCCC3)n1)C2 | ache | enzyme activity, inhibitor |  | 1 µM | 18.8
CCN1CCN(Cc2ccc(NC(=O)c3ccc(C)c(Oc4ccnc5[nH]ccc45)c3)cc2C(F)(F)F)CC1 | Serine/threonine-protein kinase/endoribonuclease IRE1 (ERN1, Homo sapiens, UniProt O75460) | target engagement in cells, inhibitor, chemoproteomics | Huh-7 | 1 µM | -16.7
O[C@@H]1[C@H](O)CO[C@H]1n1cnc2c(NCc3cccc(F)c3)nc(Cl)nc21 | ADORA1 | ligand displacement, radioligand |  | 10 µM, cell membranes | 10
Nc1ncnc2c1ncn2[C@@H]1O[C@H](CSCCNC(=O)NCc2ccccc2)[C@@H](O)[C@H]1O | CARM1 | enzyme activity, inhibitor, radiometric |  | 10 µM | > 95
COc1cc2c(cc1OC)C(=O)N(CC1CCN(CC3CCNC3)CC1)C2 (centres unmarked) | ache | enzyme activity, inhibitor |  | 1 µM | 4.86
c1cc2cc(C3=NCCN3)ccc2cc1C1=NCCN1 | Rac GTPase-activating protein 1 (Homo sapiens, UniProt Q9H0H5) | enzyme activity, inhibitor, ADP detection |  | 10 µM | 50.4
COc1cc2c(cc1OC)C(=O)N(Cc1ccncc1)C2 | ache | enzyme activity, inhibitor |  | 1 µM | 2.62
O=C(c1ccc(F)cc1)N(Cc1ccccc1)C1CCCCC1 | ADORA1 | cell-free assay |  | 10 µM | 8
O[C@@H]1[C@H](O)CO[C@H]1n1cnc2c(NCc3cccc(Br)c3)nc(Cl)nc21 | ADORA1 | ligand displacement, radioligand |  | 10 µM, cell membranes | < 10
COc1cc2c(cc1OC)C(=O)N(CC1CCN(Cc3cccnc3)CC1)C2 | ache | enzyme activity, inhibitor |  | 1 µM | -0.52
